Assay results from ChEMBL document CHEMBL4033790, “Design and Synthesis of Novel Deuterated Ligands Functionally Selective for the γ-Aminobutyric Acid Type A Receptor (GABAAR) α6 Subtype with Improved Metabolic Stability and Enhanced Bioavailability” (J Med Chem, 2018).
≈ marks a conversion by molar mass, not a printed value. Calls of active or inactive are those of the source. The calls are words filed in the database; no cut-off is given here.

What was measured:
Liver [1] = assay: Half life in human liver microsomes at 10 uM by LC-MS/MS analysis; type: ADME, microsome
Summary of the method: (§1)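 Compound at 10 μM final was preincubated 5 min at 37 °C with NADPH regenerating system in phosphate buffer, pH 7.4. Human or mouse liver microsomes (0.5 mg/mL protein) were added to start the reaction. Samples were taken at 0 (no microsomes) and 10–60 min and measured by LC-MS/MS against an internal standard. Half-life = 0.693/k, with k the slope of ln peak-area ratio versus time. Three experiments, each in duplicate.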

[2] = Metabolic stability in human liver microsomes assessed as parent compound remaining at 10 uM after 60 mins by LC-MS analysis; type: ADME, microsome; conditions: read-out: Stability
Summary of the method: (§2)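 The 60 min samples of the microsomal incubation (10 μM compound, human or mouse liver microsomes at 0.5 mg/mL, NADPH regenerating system, 37 °C) were analysed by LC-MS. Detection used SIM mode with dual ESI/APCI ionization, calibrated to the retention times and masses of the parent and its O-demethylated metabolites. Peak intensities were measured.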

Liver [3] = assay: Half life in mouse liver microsomes at 10 uM by LC-MS/MS analysis; type: ADME, microsome; summary of the method: as §1
[4] = Metabolic stability in mouse liver microsomes assessed as parent compound remaining at 10 uM after 60 mins by LC-MS analysis; type: ADME, microsome; conditions: read-out: Stability; summary of the method: as §2
[5] = Aqueous solubility of the compound in DI water at pH 7 after 2 hrs by LC-MS analysis; type: physicochemical; conditions: buffer, pH 7, 2 h
Summary of the method: (§3)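 10 mg compound dissolved in 2 mL DMAC; 10 μL of this added to 2 mL DI water (pH 7, sonicated) or 2 mL 0.01 M aq HCl (pH 2), held 2 h at 37 °C. Filtered through 0.45 micron filter, then quantified by LC-MS in SIM mode against calibration curves of standards in DMAC (n = 5); n=3.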

[6] = Solubility of the compound in 0.01M HCl at pH 2 after 2 hrs by LC-MS analysis; type: physicochemical; conditions: buffer, pH 2, 2 h; summary of the method: as §3
Rattus norvegicus = species on record: Rattus norvegicus; assay: Displacement of [3H]-flunitrazepam from rat brain GABA-A receptor benzodiazepine site […] at 10 uM after 60 to 90 mins by scintillation counting; conditions: tested as the 2H-labelled form
[7] = molecular target: Delta-type opioid receptor (Homo sapiens) (UniProt P41143); assay: Displacement of [3H]-DADLE from human recombinant DOR expressed in HEK293 cells at 10 uM after 60 to 90 mins by scintillation counting; type: cell-based; conditions: tested as the 2H-labelled form
Delta-type opioid receptor (Homo sapiens), sequence (P41143 whole entry): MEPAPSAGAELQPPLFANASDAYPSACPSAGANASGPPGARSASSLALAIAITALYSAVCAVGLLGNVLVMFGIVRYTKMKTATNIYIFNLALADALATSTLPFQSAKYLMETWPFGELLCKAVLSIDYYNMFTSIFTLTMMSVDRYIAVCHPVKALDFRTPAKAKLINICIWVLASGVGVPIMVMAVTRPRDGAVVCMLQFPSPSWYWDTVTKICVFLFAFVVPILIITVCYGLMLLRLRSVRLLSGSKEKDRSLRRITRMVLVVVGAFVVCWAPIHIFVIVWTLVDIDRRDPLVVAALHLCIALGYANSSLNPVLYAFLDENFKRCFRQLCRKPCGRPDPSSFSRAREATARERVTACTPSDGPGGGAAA
Summary of the method: (§4)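 Primary single-concentration radioligand displacement screen run by the NIMH Psychoactive Drug Screening Program across a 46-target panel that includes hERG. The read-out is percent inhibition of specific radioligand binding. Any compound displacing more than 50% of radioligand went on to secondary binding assays to determine Ki.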

Mus musculus = assay: Neurotoxicity in Swiss Webster mouse assessed as induction of motor impairment at 40 mg/kg administered via oral gavage measured after 10 to 60 mins by rotarod method; type: toxicity, organism-based; conditions: in vivo
Summary of the method: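 Female mice were given a single oral gavage dose of 40 mg/kg, either in 50% PBS/40% propylene glycol/10% DMSO or, for poorly soluble compounds, in 2% polyethylene glycol plus 2.5% hydroxymethyl cellulose. Rotarod performance was tested 10, 30 and 60 min after dosing, with diazepam 5 mg/kg as positive control.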

[8] = molecular target: Muscarinic acetylcholine receptor M4 (Homo sapiens) (UniProt P08173); assay: Displacement of [3H]-QNB from human recombinant M4 receptor expressed in HEK293 cells at 10 uM after 60 to 90 mins by scintillation counting; type: cell-based; summary of the method: as §4
Muscarinic acetylcholine receptor M4 (Homo sapiens), sequence (P08173 whole entry): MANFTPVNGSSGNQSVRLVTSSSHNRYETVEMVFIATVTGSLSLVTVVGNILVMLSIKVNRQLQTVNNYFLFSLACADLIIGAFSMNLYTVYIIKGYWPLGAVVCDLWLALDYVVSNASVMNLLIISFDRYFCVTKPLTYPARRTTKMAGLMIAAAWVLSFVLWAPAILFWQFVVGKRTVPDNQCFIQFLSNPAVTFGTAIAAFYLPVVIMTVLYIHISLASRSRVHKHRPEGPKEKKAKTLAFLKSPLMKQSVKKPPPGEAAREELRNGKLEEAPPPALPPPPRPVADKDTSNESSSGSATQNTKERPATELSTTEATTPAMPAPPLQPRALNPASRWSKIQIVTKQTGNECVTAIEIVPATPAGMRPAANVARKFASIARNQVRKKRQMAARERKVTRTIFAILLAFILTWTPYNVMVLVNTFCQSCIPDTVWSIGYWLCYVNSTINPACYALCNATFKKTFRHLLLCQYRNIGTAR

[9] = molecular target: GABA-A receptor; alpha-6/beta-3/gamma-2 (Homo sapiens) (UniProt P18507+P28472+Q16445); assay: Positive allosteric modulation of GABA-A receptor alpha6beta3gamma2 (unknown origin) expressed in Xenopus laevis oocytes assessed as potentiation of EC3 GABA induced currents up to 10 uM at -60 mV holding potential by electrophysiological method; type: cell-based; conditions: tested as the 2H-labelled form
Summary of the method: (§5)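 Stage 5–6 defolliculated Xenopus oocytes were injected with 2.5 ng total mRNA per oocyte: α1, α2, α3 or α5 with β3 and γ2 at 1:1:5, and α4 or α6 with β3 and γ2 at 3:1:5. Oocytes were kept ≥36 h at 18 °C in NDE medium before recording. Compounds were co-applied with GABA titrated to EC3-5 for each oocyte. Curves were fitted with the Hill equation; mean ± SEM from ≥3 oocytes across two batches.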

[10] = molecular target: GABA-A receptor; alpha-1/beta-3/gamma-2 (Homo sapiens) (UniProt P14867+P18507+P28472); assay: Positive allosteric modulation of GABA-A receptor alpha1beta3gamma2 (unknown origin) expressed in Xenopus laevis oocytes assessed as potentiation of EC3 GABA induced currents up to 100 uM at -60 mV holding potential by electrophysiological method relative to GABA; type: cell-based; conditions: tested as the 2H-labelled form; summary of the method: as §5
[11] = molecular target: GABA-A receptor; alpha-2/beta-3/gamma-2 (Homo sapiens) (UniProt P18507+P28472+P47869); assay: Positive allosteric modulation of GABA-A receptor alpha2beta3gamma2 (unknown origin) expressed in Xenopus laevis oocytes assessed as potentiation of EC3 GABA induced currents up to 100 uM at -60 mV holding potential by electrophysiological method relative to GABA; type: cell-based; conditions: tested as the 2H-labelled form; summary of the method: as §5
[12] = molecular target: GABA-A receptor; alpha-3/beta-3/gamma-2 (Homo sapiens) (UniProt P18507+P28472+P34903); assay: Positive allosteric modulation of GABA-A receptor alpha3beta3gamma2 (unknown origin) expressed in Xenopus laevis oocytes assessed as potentiation of EC3 GABA induced currents up to 100 uM at -60 mV holding potential by electrophysiological method relative to GABA; type: cell-based; conditions: tested as the 2H-labelled form; summary of the method: as §5
[13] = molecular target: GABA A receptor alpha-4/beta-3/gamma-2 (Homo sapiens) (UniProt P18507+P28472+P48169); assay: Positive allosteric modulation of GABA-A receptor alpha4beta3gamma2 (unknown origin) expressed in Xenopus laevis oocytes assessed as potentiation of EC3 GABA induced currents up to 100 uM at -60 mV holding potential by electrophysiological method relative to GABA; type: cell-based; conditions: tested as the 2H-labelled form; summary of the method: as §5
[14] = molecular target: GABA-A receptor; alpha-5/beta-3/gamma-2 (Homo sapiens) (UniProt P18507+P28472+P31644); assay: Positive allosteric modulation of GABA-A receptor alpha5beta3gamma2 (unknown origin) expressed in Xenopus laevis oocytes assessed as potentiation of EC3 GABA induced currents up to 100 uM at -60 mV holding potential by electrophysiological method relative to GABA; type: cell-based; conditions: tested as the 2H-labelled form; summary of the method: as §5
[15] = molecular target: Voltage-gated inwardly rectifying potassium channel KCNH2 (Homo sapiens, UniProt Q12809); assay: Displacement of [3H]-dofetilide from human ERG expressed in HEK cell membranes at >10 uM after 60 to 90 mins by scintillation counting
Voltage-gated inwardly rectifying potassium channel KCNH2, sequence (Q12809 whole entry): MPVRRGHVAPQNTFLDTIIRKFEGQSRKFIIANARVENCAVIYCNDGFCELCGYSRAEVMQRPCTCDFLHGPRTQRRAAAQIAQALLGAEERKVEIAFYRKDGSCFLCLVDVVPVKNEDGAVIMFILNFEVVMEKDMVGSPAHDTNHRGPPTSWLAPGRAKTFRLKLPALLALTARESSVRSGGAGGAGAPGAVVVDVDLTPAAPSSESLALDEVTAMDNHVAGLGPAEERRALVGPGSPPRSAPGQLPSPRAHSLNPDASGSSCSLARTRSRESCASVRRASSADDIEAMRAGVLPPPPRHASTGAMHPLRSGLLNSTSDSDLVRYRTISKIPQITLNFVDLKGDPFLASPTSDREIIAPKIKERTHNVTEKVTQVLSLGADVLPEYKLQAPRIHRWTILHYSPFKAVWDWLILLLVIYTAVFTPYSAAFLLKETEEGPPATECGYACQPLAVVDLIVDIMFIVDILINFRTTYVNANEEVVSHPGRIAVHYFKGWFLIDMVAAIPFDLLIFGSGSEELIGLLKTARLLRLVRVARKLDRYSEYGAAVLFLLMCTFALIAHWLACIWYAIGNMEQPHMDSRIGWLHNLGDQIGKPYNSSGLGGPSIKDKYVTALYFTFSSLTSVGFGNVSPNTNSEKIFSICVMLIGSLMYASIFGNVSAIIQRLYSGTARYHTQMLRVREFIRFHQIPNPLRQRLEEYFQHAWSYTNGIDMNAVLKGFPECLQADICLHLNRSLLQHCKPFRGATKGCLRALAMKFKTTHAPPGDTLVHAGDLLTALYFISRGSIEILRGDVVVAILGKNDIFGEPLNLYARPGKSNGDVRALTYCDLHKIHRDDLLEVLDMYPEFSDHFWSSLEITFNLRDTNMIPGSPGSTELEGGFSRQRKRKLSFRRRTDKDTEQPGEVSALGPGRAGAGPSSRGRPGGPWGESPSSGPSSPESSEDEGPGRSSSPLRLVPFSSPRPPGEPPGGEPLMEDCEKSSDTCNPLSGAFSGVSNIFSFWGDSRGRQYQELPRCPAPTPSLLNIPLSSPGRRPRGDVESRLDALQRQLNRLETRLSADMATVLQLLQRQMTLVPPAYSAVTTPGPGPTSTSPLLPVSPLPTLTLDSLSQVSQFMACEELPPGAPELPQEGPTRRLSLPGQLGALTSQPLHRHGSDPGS

HEK-293T = assay: Cytotoxicity against HEK293T cells assessed as reduction in cell viability up to 400 uM after 48 hrs by CellTiter-Glo assay; type: cell-based; conditions: human
Summary of the method: (§6)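 HEK293T and HepG2 cells grown in high-glucose DMEM with non-essential amino acids, 10 mM HEPES, penicillin/streptomycin and 10% heat-inactivated FBS. Cells were harvested with trypsin and plated; compound was pin-transferred 3 h later. Incubation was 48 h, then CellTiter-Glo luminescence was read. Controls were DMSO (negative) and a cytotoxic aminoketone (positive). Quadruplicates, three independent runs, normalized to controls, nonlinear regression.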

HepG2 = assay: Cytotoxicity against human HepG2 cells assessed as reduction in cell viability up to 400 uM after 48 hrs by CellTiter-Glo assay; type: cell-based; conditions: hepg2, 48 h; summary of the method: as §6
[16] = Cmax in Wistar rat plasma at 10 mg/kg, ip administered as single dose measured at 5 to 720 mins post dose by HPLC-MS/MS analysis; type: ADME, organism-based; set-up: dose 10 mg/kg, route intraperitoneal
Summary of the method: (§7)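 Male Wistar rats (250-350 g) given a single 10 mg/kg i.p. dose of a 5 mg/ml suspension in 85% distilled water, 14% propylene glycol, 1% Tween 80. Three rats per time point (5, 20, 60, 180, 720 min). Blood and brain were collected after sacrifice. Drug was recovered by solid phase extraction and quantified by HPLC-MS/MS.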

[17] = Tmax in Wistar rat plasma at 10 mg/kg, ip administered as single dose by HPLC-MS/MS analysis; type: ADME, organism-based
Summary of the method: (§8)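 Male Wistar rats (250–350 g) received a single i.p. dose of 10 mg/kg as a 5 mg/ml suspension in 85% water, 14% propylene glycol and 1% Tween 80. Three rats per time point were sacrificed at 5, 20, 60, 180 and 720 min for plasma and brain. Samples were cleaned up by solid-phase extraction and quantified by HPLC-MS/MS.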

[18] = AUC (0 to 12 hrs) in Wistar rat plasma at 10 mg/kg, ip administered as single dose by HPLC-MS/MS analysis; type: ADME, organism-based; set-up: time < 12 hr, dose 10 mg/kg, route intraperitoneal
[19] = Terminal elimination half-life in Wistar rat plasma at 10 mg/kg, ip administered as single dose by HPLC-MS/MS analysis; type: ADME, organism-based; conditions: read-out: beta t1/2 (converted); summary of the method: as §8
[20] = Cmax in Wistar rat brain at 10 mg/kg, ip administered as single dose measured at 5 to 720 mins post dose by HPLC-MS/MS analysis; type: ADME, organism-based; set-up: dose 10 mg/kg, route intraperitoneal; summary of the method: as §7
[21] = Tmax in Wistar rat brain at 10 mg/kg, ip administered as single dose by HPLC-MS/MS analysis; type: ADME, organism-based; summary of the method: as §8
Brain [22] = assay: AUC (0 to 12 hrs) in Wistar rat brain at 10 mg/kg, ip administered as single dose by HPLC-MS/MS analysis; type: ADME, organism-based; set-up: dose 10 mg/kg, time < 12 hr, route intraperitoneal; conditions: in vivo
[23] = Terminal elimination half-life in Wistar rat brain at 10 mg/kg, ip administered as single dose by HPLC-MS/MS analysis; type: ADME, organism-based; conditions: read-out: beta t1/2 (converted); summary of the method: as §8
[24] = Ratio of brain AUC (0 to t) to plasma AUC (0 to t), Kp of the compound in Wistar rat at 10 mg/kg, ip administered as single dose by HPLC-MS/MS analysis; type: ADME, organism-based
Brain [25] = assay: Fraction unbound in Wistar rat brain at 10 mg/kg, ip administered as single dose measured at 5 to 720 mins post dose by HPLC-MS/MS analysis; type: ADME, organism-based; conditions: in vivo
Summary of the method: (§9)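 Free fraction in rat plasma and brain tissue was measured in vitro by rapid equilibrium dialysis. Exposure came from male Wistar rats (250-350 g) given a single 10 mg/kg IP dose, as a 5 mg/ml suspension in 85% water, 14% propylene glycol and 1% Tween 80. Three rats per time point (5–720 min); brain analysed by HPLC-MS/MS after solid-phase extraction.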

Brain [26] = assay: Unbound AUC in Wistar rat brain at 10 mg/kg, ip administered as single dose measured at 5 to 720 mins post dose by HPLC-MS/MS analysis; type: ADME, organism-based; conditions: in vivo; summary of the method: as §9
[27] = Drug level in mouse liver microsomes treated with 7-Bromo-2-(4-methoxy-d3-phenyl)-2,5-dihydro-3H-pyrazolo[4,3-c]quinolin-3-one after 60 mins by LC-MS analysis; type: ADME; conditions: 1 h
[28] = Drug level in human liver microsomes treated with 7-Bromo-2-(4-methoxy-d3-phenyl)-2,5-dihydro-3H-pyrazolo[4,3-c]quinolin-3-one after 60 mins by LC-MS analysis; type: ADME; conditions: 1 h

COc1ccc(-n2nc3c4cc(Cl)ccc4[nH]cc-3c2=O)cc1
t1/2 (Liver [1]): 2.3 h
remaining at 1 h, 10 µM [2]: 72.5%
t1/2 (Liver [3]): 1.9 h
remaining at 1 h, 10 µM [4]: 69.2%
solubility [5]: 6.4 µM (≈ 2.08 µg/mL)
solubility [6]: 8.5 µM (≈ 2.77 µg/mL)
inhibition (Rattus norvegicus): Active
inhibition [7]: Active
Activity (Mus musculus): Non-Toxic

COc1ccc2c3nn(-c4ccc(OC)nc4)c(=O)c-3c[nH]c2c1
remaining at 1 h, 10 µM [2]: 92.8%
remaining at 1 h, 10 µM [4]: 74.8%
solubility [5]: 67.2 µM (≈ 21.7 µg/mL)
solubility [6]: 115.4 µM (≈ 37.2 µg/mL)
inhibition [8]: Active
Activity (Mus musculus): Non-Toxic
Activity [9]: Active
Activity [10]: inactive
Activity [11]: inactive
Activity [12]: inactive
Activity [13]: inactive
Activity [14]: inactive
inhibition (INH) [15]: Not Active

[2H]C([2H])([2H])Oc1ccc(-n2nc3c4ccc(OC([2H])([2H])[2H])cc4[nH]cc-3c2=O)cc1
remaining at 1 h, 10 µM [2]: 91.5%
remaining at 1 h, 10 µM [4]: 93.1%
Activity (HEK-293T): Non-Toxic
Activity (HepG2): Non-Toxic
Activity (Mus musculus): Non-Toxic
Cmax [16]: 3410 ng/mL
Tmax [17]: 0.55 h
AUC(0-t) at 12 h [18]: 16700 ng·h/mL
half-life [19]: 2.64 h
Cmax [20]: 534 ng/g
Tmax [21]: 0.78 h
AUC (Brain [22]): 2747.67 ng·h/g
half-life [23]: 3.52 h
Kp [24]: 0.17
inhibition (INH) [15]: Not Active
Fu (Brain [25]): 0.105
fAUC (Brain [26]): 288.78 ng·h/g

O=c1c2c[nH]c3cc(Br)ccc3c-2nn1-c1ccc(O)cc1
Drug metabolism [27]: Metabolite_Detected
Drug metabolism [28]: Metabolite_Detected
